# Assay results taken from ChEMBL document CHEMBL2417401, “Evaluation of steroidal amines as lipid raft modulators and potential anti-influenza agents” (Bioorg Med Chem Lett, 2013).
# Assays:
# [1] = Cytotoxicity against MDCK2 cells assessed as maximum tolerated concentration by lactate dehydrogenase release assay; type: cell-based, Canis lupus familiaris, MDCK-II; conditions: dog, read-out: MTD
# Procedure, shortened: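 Maximum tolerated concentration in MDCKII cells from LDH release, determined under focus reduction assay conditions.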
# Influenza A virus [2] = assay: Antiviral activity against Influenza A/PR8/34 (H1N1) virus infected in MDCK2 cells assessed as inhibition of virus reproduction by ELISA; type: functional, organism-based; conditions: A/Puerto Rico/8/1934(H1N1), MDCK-II
# [3] = Therapeutic index, ratio of MTD for MDCK2 cells to IC50 for Influenza A/PR8/34 (H1N1) virus; type: cell-based; conditions: dog, read-out: TI
# Procedure, shortened: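 TI = MTC/IC50. IC50 comes from a focus reduction cell ELISA (anti-NP antibody HB65) in MDCKII cells, which were pre-incubated 5 min with serially diluted compound and then infected with serially diluted A/PR8/34. IC50 was obtained by regression where a dose-effect relation was seen; assays were run at least twice.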
# Influenza A virus [4] = assay: Antiviral activity against Influenza A/PR8/34 (H1N1) virus infected in MDCK2 cells assessed as inhibition of virus budding by ELISA relative to control; type: functional, A/Puerto Rico/8/1934(H1N1), MDCK-II
# Procedure, shortened: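 Infected MDCKII cells biotinylated 6 h post-infection; excess biotin quenched, and virus budded over the next hour harvested. Biotinylated particles captured on streptavidin-coated plates and detected by ELISA. Result relative to DMSO solvent control (100%).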
# Influenza A virus [5] = assay: Antiviral activity against Influenza A/PR8/34 (H1N1) virus infected in MDCK2 cells assessed as raft modulation using N-terminally sterol-linked peptide as tracer relative to control; type: functional, A/Puerto Rico/8/1934(H1N1), MDCK-II; parameters: concentration or dose not given beside the values
# Procedure, shortened: (§1)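 Raft liposomes (mol %: cholesterol 35, sphingomyelin 10.5, ganglioside M1 3.5, phosphatidylcholine 25.5, phosphatidylserine 25.5). Tracer is perylene or an N-terminally sterol-linked peptide inserted in the outer leaflet. Liposome/buffer partitioning is read by fluorescence; P is approximated as the membrane/aqueous tracer ratio. Disrafting % = 100×{1−P_steroid/P_DMSO}; augmentation % = −100×{1−P_DMSO/P_steroid}.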
# Influenza A virus [6] = assay: Antiviral activity against Influenza A/PR8/34 (H1N1) virus infected in MDCK2 cells assessed as inactivation of virus by virucidal assay relative to control; type: functional, A/Puerto Rico/8/1934(H1N1), MDCK-II; parameters: concentration or dose not given beside the values
# Procedure, shortened: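 Influenza A/PR8/34 (H1N1) incubated with compound for 30 min, then titrated by focus reduction assay (cell ELISA in MDCKII cells with anti-nucleoprotein antibody HB65). Activity expressed relative to DMSO solvent control set at 100%.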
# Influenza A virus [7] = assay: Antiviral activity against Influenza A/PR8/34 (H1N1) virus infected in MDCK2 cells assessed as raft modulation using perylene as tracer relative to control; type: functional, A/Puerto Rico/8/1934(H1N1), MDCK-II; parameters: concentration or dose not given beside the values; procedure, shortened: as §1
Structure (SMILES),MNTC [1],IC50 (Influenza A virus [2]),IC90 (Influenza A virus [2]),selectivity ratio [3],inhibition (INH) (Influenza A virus [4]),Activity (Influenza A virus [5]),Activity (Influenza A virus [6]),Activity (Influenza A virus [7])
CC(C)CCC[C@@H](C)[C@H]1CC[C@H]2[C@@H]3CC[C@H]4C[C@H](N)CC[C@]4(C)[C@H]3CC[C@]12C,15 µM,1.9 µM,≥ 15 µM,7.9,79.9%,56.3%,28.5%,-72.8%
CC(C)CCC[C@@H](C)[C@H]1CC[C@H]2[C@@H]3CC[C@@]4(O)[C@H](O)C(=O)CC[C@]4(C)[C@H]3CC[C@]12C,,16 µM,,,,,,
CC(C)CCC[C@@H](C)[C@H]1CC[C@H]2[C@@H]3CC[C@H]4C[C@@H](N(C)C)CC[C@]4(C)[C@H]3CC[C@]12C,15 µM,3.7 µM,≥ 15 µM,4.1,42.8%,15.6%,0%,15.5%
CC(C)CCC[C@@H](C)[C@H]1CC[C@H]2[C@@H]3CC[C@H]4C[C@@H]([N+](C)(C)C)CC[C@]4(C)[C@H]3CC[C@]12C.[I-],12.5 µM,3.5 µM,≥ 12.5 µM,3.6,94.4%,83.5%,16%,90.3%
CC(C)CCC[C@@H](C)[C@H]1CC[C@H]2[C@@H]3CC=C4C[C@@H](N)CC[C@]4(C)[C@H]3CC[C@]12C,25 µM,8.6 µM,11.4 µM,2.9,50.9%,78.8%,63.4%,83.2%
CC(C)CCC[C@@H](C)[C@H]1CC[C@H]2[C@@H]3CC[C@H]4C[C@H](O)[C@@H](N)C[C@]4(C)[C@H]3CC[C@]12C,75 µM,4.7 µM,62 µM,16,53%,32.3%,75.5%,26.5%
CC(C)CCC[C@@H](C)[C@H]1CC[C@H]2[C@@H]3CC[C@H]4C[C@@H](CN)CC[C@]4(C)[C@H]3CC[C@]12C,37.5 µM,4 µM,11.6 µM,9.4,30.7%,-39.3%,90.3%,-66.6%
CC(C)CCC[C@@H](C)[C@H]1CC[C@H]2[C@@H]3CC[C@H]4C[C@H](CN)CC[C@]4(C)[C@H]3CC[C@]12C,37.5 µM,3.7 µM,7.7 µM,10.1,12.7%,-39.6%,50.9%,-60.3%
CC(C)CCC[C@@H](C)[C@H]1CC[C@H]2[C@@H]3CC[C@H]4C[C@](O)(CN)CC[C@]4(C)[C@H]3CC[C@]12C,25 µM,2.3 µM,21.5 µM,10.9,41%,15.6%,64.2%,-41.5%
CC(C)CCC[C@@H](C)[C@H]1CC[C@H]2[C@@H]3CC[C@H]4C[C@@H](CCN)CC[C@]4(C)[C@H]3CC[C@]12C,50 µM,2.1 µM,13.4 µM,23.8,65%,31.2%,132%,-38.2%
CC(C)CCC[C@@H](C)[C@H]1CC[C@H]2[C@@H]3CC[C@H]4CCNCC[C@]4(C)[C@H]3CC[C@]12C,12.5 µM,3.3 µM,9.7 µM,3.8,61.8%,,44.1%,
CC(C)CCC[C@@H](C)[C@H]1CC[C@H]2[C@@H]3CC[C@H]4NCCC[C@]4(C)[C@H]3CC[C@]12C,15 µM,5.9 µM,,2.5,20.4%,36.1%,0%,2.8%
CC(C)CCC[C@@H](C)[C@H]1CC[C@H]2[C@@H]3CC[C@@]4(O)[C@H](O)[C@@H](O)CC[C@]4(C)[C@H]3CC[C@]12C,15 µM,16.1 µM,,0.9,39.4%,-36.5%,76.7%,-65.2%
CN[C@H]1CC[C@@]2(C)[C@@H](CC[C@@H]3[C@@H]2CC[C@]2(C)[C@@H]([C@H](C)CCCC(C)C)CC[C@@H]32)C1,25 µM,3.3 µM,17.5 µM,7.6,33.8%,-7%,0%,-50.5%
CC(C)CCCC(C)C1CCC2C3CCC4CC(N)CCC4(C)C3CCC12C (centres undefined),15 µM,1.7 µM,9 µM,8.8,51.8%,-7.1%,47.8%,-42.4%
